Experimental findings from ChEMBL document CHEMBL2046404, “Design, synthesis, and structure-activity correlations of novel dibenzo[b,d]furan, dibenzo[b,d]thiophene, and N-methylcarbazole clubbed 1,2,3-triazoles as potent inhibitors of Mycobacterium tuberculosis” (J Med Chem, 2012) are described below.

Test [1] has as its system Mycobacterium tuberculosis. Kind of test: Antitubercular activity against Mycobacterium tuberculosis H37Rv ATCC 27294 after 28 days by agar dilution method. In kind it is functional. The note with it: H37Rv ATCC 27294, 672 h. In short, it runs like this:
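Twofold serial dilutions incorporated into Middlebrook 7H11 agar with OADC, final 25–0.78 μg/mL. Inoculum from fresh 7H11/OADC slants, 1 mg/mL wet weight in 0.05% Tween 80 saline diluted 10⁻² (~10⁷ cfu/mL); 5 μL spotted per tube.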
(In general: In agar dilution, organisms are placed on agar that contains the substance at set levels.)

The subject of the next test is HeLa. The test can be described thus: Cytotoxicity against human HeLa cells after 48 hrs after MTT assay. In kind it is cell-based. In short, it runs like this: (§1)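 Cells grown in DMEM with 10% FBS, 37 °C, 5% CO₂. Seeded in 96-well plates and preincubated 24 h before compound, tested at 1, 10, 100, 1000 μM in triplicate wells, 48 h continuous exposure. MTT (10 μL of 5%) added for 60 min, stain eluted with DMSO, absorbance read at 560 nm. IC50 from dose–response curves versus control; mean ± SD of three experiments.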
In general terms: Formazan colour is commonly taken as a measure of viable cells.

The next test relates to DU-145. The test can be described thus: Cytotoxicity against human DU145 cells after 48 hrs after MTT assay. In kind it is cell-based. As to conditions: DU-145, 48 h. In short, it runs like this:
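Cells kept in MEM with nonessential amino acids, 1 mM sodium pyruvate, bovine insulin, 10% FBS. Seeded in 96-well plates and preincubated 24 h, then exposed 48 h to 1, 10, 100, 1000 μM in triplicate wells. MTT (10 μL of 5%) for 60 min, DMSO elution, absorbance read at 560 nm. IC50 versus control absorbance; mean ± SD of three experiments.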

The next test deals with A549. The test can be described thus: Cytotoxicity against human A549 cells after 48 hrs after MTT assay. The class given is cell-based. The note with it: A549, 48 h. In short, it runs like this:
as §1

The test system of the next test is SK-N-SH. The test can be described thus: Cytotoxicity against human SK-N-SH cells after 48 hrs after MTT assay. The class given is cell-based. In short, it runs like this:
as §1

The nature of test [2]: Selectivity index ratio of IC50 for human DU145 cells to MIC for Mycobacterium tuberculosis H37Rv ATCC 27294. In kind it is functional, DU-145.
Test [3] relates to Mycobacterium tuberculosis. Kind of test: Ratio of ethambutol MIC to compound MIC against Mycobacterium tuberculosis H37Rv ATCC 27294. In kind it is functional.
In test [4] the test system is Mycobacterium tuberculosis. Kind of test: Ratio of pyrazinamide MIC to compound MIC against Mycobacterium tuberculosis H37Rv ATCC 27294. In kind it is functional.
Test [5] is described as follows: Selectivity index ratio of IC50 for human A549 cells to MIC for Mycobacterium tuberculosis H37Rv ATCC 27294. In kind it is functional.
A short description of test [6]: Selectivity index ratio of IC50 for human HeLa cells to MIC for Mycobacterium tuberculosis H37Rv ATCC 27294. The class given is functional.
A short description of test [7]: Selectivity index ratio of IC50 for human SK-N-SH cells to MIC for Mycobacterium tuberculosis H37Rv ATCC 27294. In kind it is functional.

The structures appear in SMILES notation. ≈ marks a conversion by molar mass, not a printed value.

As to `CC(c1ccc2c(c1)c1ccccc1n2C)n1cc(-c2ccccc2)nn1` (stereo unspecified), the minimum inhibitory concentration (MIC) in [1] stood at 71 µM (≈ 25 µg/mL).

Compound `CCCc1cn(C(C)c2ccc3c(c2)c2ccccc2n3C)nn1` (stereo unspecified) gave an MIC in [1] of 78 µM (≈ 24.8 µg/mL).

Consider `CCCCc1cn(C(C)c2ccc3c(c2)c2ccccc2n3C)nn1` (stereo unspecified), for which the lowest concentration to inhibit growth in [1] (MIC) was 75.3 µM (≈ 25 µg/mL).

`CCCCCCc1cn(C(C)c2ccc3c(c2)c2ccccc2n3C)nn1` (stereo unspecified) returned an MIC in test [1] of 70 µM (≈ 25.2 µg/mL).

The compound `CC(c1ccc2c(c1)c1ccccc1n2C)n1cc(CO)nn1` (stereo unspecified) gave a minimal inhibitory concentration (MIC) in test [1] of 81.7 µM (≈ 25 µg/mL).

In turn, `CC(c1ccc2c(c1)c1ccccc1n2C)n1cc(COCc2ccccc2)nn1` (stereo unspecified) came in with an MIC in [1] of 63.1 µM (≈ 25 µg/mL).

For `CC(c1ccc2c(c1)c1ccccc1n2C)n1cc(-c2ccccc2[N+](=O)[O-])nn1` (stereo unspecified), the MIC in [1] was 31.5 µM (≈ 12.5 µg/mL).

On to `CC(c1ccc2c(c1)c1ccccc1n2C)n1cc(-c2ccc(C(C)(C)C)cc2)nn1` (stereo unspecified), for which, in [1], 30.6 µM (≈ 12.5 µg/mL) was the least that counted as inhibitory (MIC).

As to `CC(c1ccc2oc3ccccc3c2c1)n1cc(-c2ccccc2)nn1` (stereo unspecified), the MIC in test [1] is 18.4 µM (≈ 6.24 µg/mL).

In [1], `CCCc1cn(C(C)c2ccc3oc4ccccc4c3c2)nn1` (stereo unspecified) showed a minimum inhibitory concentration (MIC) of 41 µM (≈ 12.5 µg/mL).

`CCCCc1cn(C(C)c2ccc3oc4ccccc4c3c2)nn1` (stereo unspecified): it took 39.2 µM (≈ 12.5 µg/mL) to inhibit growth in test [1] (MIC).

For `CCCCCCc1cn(C(C)c2ccc3oc4ccccc4c3c2)nn1` (stereo unspecified), in [1], it took 18 µM (≈ 6.25 µg/mL) to inhibit growth (MIC).

Take `CC(c1ccc2oc3ccccc3c2c1)n1cc(CO)nn1` (stereo unspecified): 85.3 µM (≈ 25 µg/mL) was the least that counted as inhibitory in test [1] (MIC).

With `CC(c1ccc2oc3ccccc3c2c1)n1cc(COCc2ccccc2)nn1` (stereo unspecified), the minimum inhibitory concentration (MIC) in test [1] amounted to 65.2 µM (≈ 25 µg/mL).

For `CC(c1ccc2oc3ccccc3c2c1)n1cc(-c2ccccc2[N+](=O)[O-])nn1` (stereo unspecified), in test [1], the minimum inhibitory concentration (MIC) stood at 16.3 µM (≈ 6.27 µg/mL).

As to `CC(c1ccc2oc3ccccc3c2c1)n1cc(-c2ccc(C(C)(C)C)cc2)nn1` (stereo unspecified), inhibition of growth in test [1] (MIC) required 15.8 µM (≈ 6.25 µg/mL).

`CC(c1ccc2sc3ccccc3c2c1)n1cc(-c2ccccc2)nn1` (stereo unspecified) returned an MIC in test [1] of 4.4 µM (≈ 1.56 µg/mL). Besides, the half-maximal inhibitory concentration (IC50) was 329 µM in the test with HeLa, 90 µM in the test with DU-145, 444 µM in the test on A549 and 291 µM in the test on SK-N-SH.

The compound `CCCc1cn(C(C)c2ccc3sc4ccccc4c3c2)nn1` (stereo unspecified) showed an MIC in [1] of 9.75 µM (≈ 3.13 µg/mL). Also, the IC50 stood at 87 µM in the test on HeLa, 96 µM with DU-145, 68 µM with A549 and 93 µM in the test with SK-N-SH.

Regarding `CCCCc1cn(C(C)c2ccc3sc4ccccc4c3c2)nn1` (stereo unspecified), in test [1], the MIC is 4.66 µM (≈ 1.56 µg/mL). Further, the 50% inhibitory concentration (IC50) with HeLa came out at 62 µM; in the test with DU-145 it was 107 µM; in the test with A549 it was 80 µM; in the test on SK-N-SH it was 101 µM.

Compound `CCCCCCc1cn(C(C)c2ccc3sc4ccccc4c3c2)nn1` (stereo unspecified) registered an MIC in [1] of 4.3 µM (≈ 1.56 µg/mL).

In test [1], `CC(c1ccc2sc3ccccc3c2c1)n1cc(CO)nn1` (stereo unspecified) had a minimal inhibitory concentration (MIC) of 20.2 µM (≈ 6.25 µg/mL).

For `CC(c1ccc2sc3ccccc3c2c1)n1cc(COCc2ccccc2)nn1` (stereo unspecified), in [1], inhibition of growth (MIC) required 7.84 µM (≈ 3.13 µg/mL). Moreover, the IC50 in the test with HeLa came out at 438 µM; with DU-145, 225 µM; in the test with A549 it was 189 µM; in the test on SK-N-SH, 103 µM.

In [1], `CC(c1ccc2sc3ccccc3c2c1)n1cc(-c2ccccc2[N+](=O)[O-])nn1` (stereo unspecified) displayed an MIC of 3.9 µM (≈ 1.56 µg/mL). For the same compound, the IC50 was 136 µM in the test with HeLa, 126 µM in the test with DU-145, 190 µM with A549 and 386 µM in the test on SK-N-SH.

`CC(c1ccc2sc3ccccc3c2c1)n1cc(-c2ccc(C(C)(C)C)cc2)nn1` (stereo unspecified) registered an MIC in test [1] of 1.89 µM (≈ 0.778 µg/mL). The IC50 stood at 191 µM in the test with HeLa, 105 µM in the test on DU-145, 482 µM with A549 and 260 µM in the test on SK-N-SH. The Ratio was 55 in [2]; 4 in [3]; 26 in [4]; 55 in test [5]; 55 in test [6]; 55 in test [7].

Consider `Cc1ccc(-c2cn(C(C)c3ccc4sc5ccccc5c4c3)nn2)cc1` (stereo unspecified), for which the MIC in [1] was determined as 8.48 µM (≈ 3.13 µg/mL). Further, the IC50 in the test with HeLa was 164 µM; in the test with DU-145, 174 µM; in the test with A549 it was 108 µM; in the test on SK-N-SH, 32 µM.

In test [1], `CC(c1ccc2sc3ccccc3c2c1)n1cc(CCc2ccccc2)nn1` (stereo unspecified) returned a minimum inhibitory concentration (MIC) of 8.17 µM (≈ 3.13 µg/mL). Also, the IC50 in the test with HeLa was 79 µM; in the test on DU-145 it was 100 µM; in the test on A549, 78 µM.

Compound `CC(c1ccc2sc3ccccc3c2c1)n1cc(-c2ccc([N+](=O)[O-])cc2)nn1` (stereo unspecified) returned a minimum inhibitory concentration (MIC) in test [1] of 3.9 µM (≈ 1.56 µg/mL). The IC50 with HeLa worked out at 210 µM; in the test on DU-145 it was 138 µM; with A549, 852 µM; in the test with SK-N-SH, 30 µM.

Take `CC(c1ccc2sc3ccccc3c2c1)n1cc(-c2ccsc2)nn1` (stereo unspecified): the minimal inhibitory concentration (MIC) in test [1] was 34.6 µM (≈ 12.5 µg/mL).

`COc1ccc2cc(-c3cn(C(C)c4ccc5sc6ccccc6c5c4)nn3)ccc2c1` (stereo unspecified) returned an MIC in test [1] of 28.7 µM (≈ 12.5 µg/mL).

With `CC(c1ccc2sc3ccccc3c2c1)n1cc(-c2cc3ccccc3c3ccccc23)nn1` (stereo unspecified), the minimum inhibitory concentration (MIC) in [1] amounted to 54.9 µM (≈ 25 µg/mL).

For the compound `CC(c1ccc2sc3ccccc3c2c1)n1cc(-c2ccc(-c3ccccc3)cc2)nn1` (stereo unspecified), the lowest concentration to inhibit growth in test [1] (MIC) was 14.5 µM (≈ 6.26 µg/mL).

For `CC(c1ccc2sc3ccccc3c2c1)n1cc(-c2ccc(Cl)cc2Cl)nn1` (stereo unspecified), the MIC in test [1] came out at 3.68 µM (≈ 1.56 µg/mL). In addition, the IC50 in the test on HeLa amounted to 162 µM; in the test on DU-145, 150 µM; in the test on A549, 400 µM; in the test on SK-N-SH, 477 µM.

In turn, `CC(c1ccc2sc3ccccc3c2c1)n1cc(-c2ccc(F)cc2Cl)nn1` (stereo unspecified) came in with an MIC in [1] of 1.91 µM (≈ 0.779 µg/mL). In addition, the concentration for half-maximal inhibition (IC50) in the test with HeLa was 155 µM; in the test on DU-145 it was 147 µM; in the test on A549 it was 249 µM; in the test on SK-N-SH, 342 µM. Also, the Ratio is 55 in test [2]; 4 in [3]; 26 in [4]; 55 in test [5]; 55 in [6]; 55 in test [7].

`CC(c1ccc2sc3ccccc3c2c1)n1cc(-c2ccc(Br)cc2F)nn1` (stereo unspecified) showed an MIC in test [1] of 3.45 µM (≈ 1.56 µg/mL). Besides, the IC50 with HeLa worked out at 457 µM; with DU-145, 222 µM; in the test on A549 it was 219 µM; in the test with SK-N-SH, 76 µM.

On to `CC(c1ccc2sc3ccccc3c2c1)n1cc(-c2cc(F)ccc2F)nn1` (stereo unspecified), for which the MIC in [1] was 3.98 µM (≈ 1.56 µg/mL). Besides, the half-maximal inhibitory concentration (IC50) in the test with HeLa was determined as 96 µM; in the test on DU-145, 767 µM; with A549, 272 µM; in the test on SK-N-SH, 21 µM.

As for `CC(c1ccc2sc3ccccc3c2c1)n1cc(-c2cc(F)cc(F)c2Cl)nn1` (stereo unspecified), in test [1], the MIC turned out to be 12.5 µM (≈ 5.32 µg/mL). In addition, the concentration for half-maximal inhibition (IC50) with HeLa turned out to be 116 µM; in the test with DU-145, 120 µM; in the test with A549, 507 µM; in the test with SK-N-SH, 46 µM.

`CC[C@@H](CO)NCCN[C@@H](CC)CO` [ETHAMBUTOL]: the MIC in [1] came to 7.6 µM (≈ 1.55 µg/mL).

In test [1], `NNC(=O)c1ccncc1` [ISONIAZID] gave an MIC of 0.37 µM (≈ 0.0507 µg/mL).

Consider `NC(=O)c1cnccn1` [PYRAZINAMIDE], for which the MIC in [1] stood at 50.1 µM (≈ 6.17 µg/mL).

For orientation: MIC means the lowest concentration that inhibits growth of the organism. High values mean weaker potency, low ones greater potency. Broadly, the IC50 is the concentration that inhibits the measured activity by half. The low end stands for inhibition by little substance, the high end for a need for much substance.
